Assay [1] concerns the target Neuronal acetylcholine receptor subunit alpha-7 (Rattus norvegicus, UniProt Q05941). The assay can be described thus: Inhibition of [125I]alpha-bungarotoxin binding to nicotinic acetylcholine receptor alpha-7 subunit in rat GH4C1 cells. The class given is cell-based, GH4-C1.
Another assay deals with Acetylcholine receptor (Torpedo californica, UniProt P02710+P02712+P02714+P02718). The assay can be described thus: Inhibition of [125I]alpha-bungarotoxin binding to nicotinic acetylcholine receptor alpha1 beta gamma delta of electroplax. The format is protein-complex assay. A digest of the protocol: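 Competition binding with [125I]-α-bungarotoxin on electroplax membranes; N = 3 determinations.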

For assay [2], the target named is T1, Neuronal acetylcholine receptor; alpha4/beta2 (Homo sapiens) (UniProt P17787+P43681). The assay can be described thus: Percent antagonist activity against 10 uM nicotine at human nicotinic acetylcholine receptor alpha4-beta2 at 10 uM. The format is functional.
The target in assay [3] is T1, Neuronal acetylcholine receptor; alpha4/beta2 (Homo sapiens). The assay can be described thus: Percent agonist activity relative to 10 uM (-)-nicotine at human nicotinic acetylcholine receptor alpha4-beta2 at 10 uM. The format is functional. A digest of the protocol: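 Electrophysiology in Xenopus oocytes expressing human α4β2 nAChR. Compound applied alone at 10 µM. Current compared with the response to 10 µM (-)-nicotine (chosen over EC50 level to limit desensitization) and expressed as percent; N = 3, SEM ≤10%.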

Assay [4] concerns the target Neuronal acetylcholine receptor; alpha3/beta4 (Homo sapiens, UniProt P30926+P32297). As to the kind of experiment: Inhibition of [3H]epibatidine binding to nicotinic acetylcholine receptor alpha3-beta4 of human IMR32 cells. The format is cell-based, IMR-32. A digest of the protocol: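 Displacement of [3H]-epibatidine from IMR32 cell preparations; N = 3 determinations.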

The target of assay [5] is Neuronal acetylcholine receptor; alpha4/beta2 (Rattus norvegicus, UniProt P09483+P12390). The assay can be described thus: Inhibition of [3H]nicotine binding to nicotinic acetylcholine receptor alpha4-beta2 of rat cortex. The method, boiled down:
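Radioligand displacement in rat cortex tissue; N = 3 determinations.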

A word on the Ki: it is a dissociation constant, usually derived from enzyme kinetics or from competition with a known ligand. Higher therefore signals lower affinity. Usually inhibition stands for the drop in the measured response relative to a control, in per cent. The low end stands for a response near the control, the high end for a response far below the control.

Chain of Neuronal acetylcholine receptor; alpha3/beta4 (P30926 whole entry): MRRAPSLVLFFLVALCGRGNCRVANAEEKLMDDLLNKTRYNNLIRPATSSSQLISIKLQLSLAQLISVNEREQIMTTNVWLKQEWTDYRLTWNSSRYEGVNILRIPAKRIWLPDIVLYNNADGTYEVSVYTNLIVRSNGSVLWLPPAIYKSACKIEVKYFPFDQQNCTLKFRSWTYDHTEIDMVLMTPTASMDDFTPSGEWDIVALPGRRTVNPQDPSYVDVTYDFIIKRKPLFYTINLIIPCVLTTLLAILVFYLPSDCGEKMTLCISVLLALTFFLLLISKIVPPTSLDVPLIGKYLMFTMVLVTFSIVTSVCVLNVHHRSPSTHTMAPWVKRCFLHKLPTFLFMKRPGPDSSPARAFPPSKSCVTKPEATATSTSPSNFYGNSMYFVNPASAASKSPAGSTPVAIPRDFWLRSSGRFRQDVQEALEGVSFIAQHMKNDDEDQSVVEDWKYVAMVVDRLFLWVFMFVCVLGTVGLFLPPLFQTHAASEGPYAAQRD
Chain of Neuronal acetylcholine receptor; alpha3/beta4 (P32297 whole entry): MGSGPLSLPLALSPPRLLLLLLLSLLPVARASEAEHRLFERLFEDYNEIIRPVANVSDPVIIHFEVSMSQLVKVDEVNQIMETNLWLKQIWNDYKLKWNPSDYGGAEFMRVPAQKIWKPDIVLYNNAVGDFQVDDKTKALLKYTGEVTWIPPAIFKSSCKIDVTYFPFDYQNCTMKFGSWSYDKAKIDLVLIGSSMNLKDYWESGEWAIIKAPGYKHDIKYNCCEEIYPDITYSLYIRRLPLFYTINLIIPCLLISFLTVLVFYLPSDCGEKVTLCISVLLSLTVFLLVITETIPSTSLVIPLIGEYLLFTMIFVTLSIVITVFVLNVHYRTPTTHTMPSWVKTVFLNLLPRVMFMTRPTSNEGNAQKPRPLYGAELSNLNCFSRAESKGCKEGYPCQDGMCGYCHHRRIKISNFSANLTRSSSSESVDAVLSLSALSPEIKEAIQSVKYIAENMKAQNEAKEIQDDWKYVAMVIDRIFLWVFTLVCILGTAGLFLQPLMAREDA
Chain of Acetylcholine receptor (P02710 whole entry): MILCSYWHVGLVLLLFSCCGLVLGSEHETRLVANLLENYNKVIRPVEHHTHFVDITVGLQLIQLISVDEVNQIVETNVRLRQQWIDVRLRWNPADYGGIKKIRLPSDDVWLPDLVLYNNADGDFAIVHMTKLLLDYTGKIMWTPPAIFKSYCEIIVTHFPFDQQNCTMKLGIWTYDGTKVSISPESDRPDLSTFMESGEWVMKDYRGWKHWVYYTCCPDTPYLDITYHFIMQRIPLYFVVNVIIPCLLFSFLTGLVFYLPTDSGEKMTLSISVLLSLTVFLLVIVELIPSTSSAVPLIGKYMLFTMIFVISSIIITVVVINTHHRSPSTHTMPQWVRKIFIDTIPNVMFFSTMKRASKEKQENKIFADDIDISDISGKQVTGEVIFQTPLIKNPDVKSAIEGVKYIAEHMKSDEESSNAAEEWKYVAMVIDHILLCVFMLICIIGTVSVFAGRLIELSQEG
Chain of Acetylcholine receptor (P02712 whole entry): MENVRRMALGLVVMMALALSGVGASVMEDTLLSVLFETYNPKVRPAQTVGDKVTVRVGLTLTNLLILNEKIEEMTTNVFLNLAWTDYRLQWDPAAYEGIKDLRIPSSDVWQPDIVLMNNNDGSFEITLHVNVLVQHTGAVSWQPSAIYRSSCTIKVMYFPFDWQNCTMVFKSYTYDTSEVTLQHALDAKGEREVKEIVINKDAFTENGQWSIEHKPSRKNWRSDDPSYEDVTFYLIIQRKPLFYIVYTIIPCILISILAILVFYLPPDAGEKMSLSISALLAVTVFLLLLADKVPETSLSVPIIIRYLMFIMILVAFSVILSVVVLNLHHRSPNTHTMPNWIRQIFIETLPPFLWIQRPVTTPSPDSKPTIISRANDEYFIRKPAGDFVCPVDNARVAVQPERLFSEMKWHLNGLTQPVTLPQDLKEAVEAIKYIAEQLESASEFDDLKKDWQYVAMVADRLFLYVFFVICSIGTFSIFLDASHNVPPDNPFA
Chain of Acetylcholine receptor (P02718 whole entry): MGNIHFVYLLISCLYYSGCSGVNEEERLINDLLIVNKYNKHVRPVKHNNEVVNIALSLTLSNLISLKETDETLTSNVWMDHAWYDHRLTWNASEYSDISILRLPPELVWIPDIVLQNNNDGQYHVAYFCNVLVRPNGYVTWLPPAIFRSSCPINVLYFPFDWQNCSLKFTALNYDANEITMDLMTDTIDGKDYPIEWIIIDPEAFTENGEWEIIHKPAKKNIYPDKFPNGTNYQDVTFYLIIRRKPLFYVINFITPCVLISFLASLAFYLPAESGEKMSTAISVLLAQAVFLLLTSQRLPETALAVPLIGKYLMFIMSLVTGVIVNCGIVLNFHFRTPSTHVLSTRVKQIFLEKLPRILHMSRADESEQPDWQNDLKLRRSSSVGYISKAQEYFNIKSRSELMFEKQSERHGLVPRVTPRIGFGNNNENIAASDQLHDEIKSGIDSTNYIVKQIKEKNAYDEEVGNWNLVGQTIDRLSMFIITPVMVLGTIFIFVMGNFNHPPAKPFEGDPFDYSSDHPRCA
Chain of Acetylcholine receptor (P02714 whole entry): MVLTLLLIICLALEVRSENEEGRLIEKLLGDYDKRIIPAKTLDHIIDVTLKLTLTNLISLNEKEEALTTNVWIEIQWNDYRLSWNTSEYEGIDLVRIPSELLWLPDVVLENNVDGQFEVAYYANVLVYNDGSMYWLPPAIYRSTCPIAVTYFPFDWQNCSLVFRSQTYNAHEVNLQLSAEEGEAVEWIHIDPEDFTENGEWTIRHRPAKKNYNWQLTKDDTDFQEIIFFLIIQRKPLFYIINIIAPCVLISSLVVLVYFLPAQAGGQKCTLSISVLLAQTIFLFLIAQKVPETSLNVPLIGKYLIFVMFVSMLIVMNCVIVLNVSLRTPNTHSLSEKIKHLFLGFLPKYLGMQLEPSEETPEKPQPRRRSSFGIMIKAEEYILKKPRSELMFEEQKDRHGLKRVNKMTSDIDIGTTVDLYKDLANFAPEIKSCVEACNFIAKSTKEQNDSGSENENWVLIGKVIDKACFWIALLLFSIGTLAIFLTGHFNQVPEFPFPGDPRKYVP
Chain of Neuronal acetylcholine receptor; alpha4/beta2 (P09483 whole entry): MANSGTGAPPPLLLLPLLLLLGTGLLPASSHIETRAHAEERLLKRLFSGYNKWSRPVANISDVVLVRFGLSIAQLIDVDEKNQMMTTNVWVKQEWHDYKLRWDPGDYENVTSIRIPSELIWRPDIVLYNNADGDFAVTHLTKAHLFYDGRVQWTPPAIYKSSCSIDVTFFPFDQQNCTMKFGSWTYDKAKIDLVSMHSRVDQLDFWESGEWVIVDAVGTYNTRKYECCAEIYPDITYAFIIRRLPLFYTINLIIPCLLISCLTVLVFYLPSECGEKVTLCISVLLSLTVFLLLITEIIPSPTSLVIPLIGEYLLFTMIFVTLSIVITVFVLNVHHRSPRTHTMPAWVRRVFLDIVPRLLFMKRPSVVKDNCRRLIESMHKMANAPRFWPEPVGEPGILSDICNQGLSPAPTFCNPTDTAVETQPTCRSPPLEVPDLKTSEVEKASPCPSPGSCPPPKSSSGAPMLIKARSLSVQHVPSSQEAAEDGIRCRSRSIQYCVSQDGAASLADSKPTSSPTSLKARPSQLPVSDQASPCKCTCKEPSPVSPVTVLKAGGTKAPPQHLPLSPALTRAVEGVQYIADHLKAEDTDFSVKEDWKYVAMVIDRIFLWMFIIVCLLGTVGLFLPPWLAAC
Chain of Neuronal acetylcholine receptor; alpha4/beta2 (P12390 whole entry): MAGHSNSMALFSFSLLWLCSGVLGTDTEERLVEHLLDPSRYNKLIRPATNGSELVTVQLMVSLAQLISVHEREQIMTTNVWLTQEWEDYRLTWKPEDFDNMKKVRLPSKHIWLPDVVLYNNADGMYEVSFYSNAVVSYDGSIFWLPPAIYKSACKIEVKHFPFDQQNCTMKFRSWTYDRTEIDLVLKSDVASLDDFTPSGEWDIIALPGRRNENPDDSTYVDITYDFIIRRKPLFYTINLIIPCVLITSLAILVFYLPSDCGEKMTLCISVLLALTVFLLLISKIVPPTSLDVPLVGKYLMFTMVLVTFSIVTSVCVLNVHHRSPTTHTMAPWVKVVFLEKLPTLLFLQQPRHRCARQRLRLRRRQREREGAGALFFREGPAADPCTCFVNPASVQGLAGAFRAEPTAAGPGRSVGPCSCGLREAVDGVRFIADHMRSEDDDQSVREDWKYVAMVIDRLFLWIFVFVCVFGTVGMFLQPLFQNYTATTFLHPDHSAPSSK
Chain of Neuronal acetylcholine receptor subunit alpha-7 (Q05941 whole entry): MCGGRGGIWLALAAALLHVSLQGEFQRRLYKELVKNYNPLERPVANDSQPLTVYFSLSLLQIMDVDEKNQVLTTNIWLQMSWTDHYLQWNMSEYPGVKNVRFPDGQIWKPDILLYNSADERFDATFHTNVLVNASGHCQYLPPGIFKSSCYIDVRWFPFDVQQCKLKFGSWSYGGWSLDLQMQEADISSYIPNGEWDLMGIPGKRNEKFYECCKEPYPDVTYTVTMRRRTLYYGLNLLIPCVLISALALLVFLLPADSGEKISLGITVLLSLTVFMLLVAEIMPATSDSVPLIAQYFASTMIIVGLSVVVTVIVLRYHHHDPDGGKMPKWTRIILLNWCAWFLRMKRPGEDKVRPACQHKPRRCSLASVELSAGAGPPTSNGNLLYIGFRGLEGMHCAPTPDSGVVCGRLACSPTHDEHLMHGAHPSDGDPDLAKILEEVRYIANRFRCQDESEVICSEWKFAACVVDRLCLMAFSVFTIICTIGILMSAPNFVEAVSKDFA

Regarding `c1ccc2c(c1)C1CNCC2C1`, the Ki in assay [1] was more than 5000 nM; at Acetylcholine receptor, 370 nM; in assay [4] it was 2850 nM; in assay [5], 20 nM. In assay [2], the inhibition came to 35%. This compound also showed a Response in assay [3] of 0%.
Regarding `c1cnc2cc3c(cc2n1)[C@@H]1CNC[C@H]3C1`, the Ki in assay [1] was 322 nM; at Acetylcholine receptor it was 3540 nM; in assay [5] it was 0.06 nM. This compound also had an inhibition in assay [2] of 34%. This compound came in with a Response in assay [3] of 68%.
With `O=[N+]([O-])c1ccc2c(c1)C1CNCC2C1` (racemic), the Ki in assay [1] came to 7340 nM; at Acetylcholine receptor, 690 nM; in assay [4], 210 nM; in assay [5] it was 0.75 nM. Further, the inhibition in assay [2] came out at 20%. Besides, in assay [3], the Response was found to be 65%.
`O=c1cccc2n1C[C@@H]1CNC[C@H]2C1` (single isomer, unassigned) [CYTISINICLINE]: the Ki in assay [1] is 4200 nM; at Acetylcholine receptor, 250 nM; in assay [4], 840 nM; in assay [5], 0.17 nM. In addition, in assay [2], the inhibition amounted to 30%. The same compound came in with a Response in assay [3] of 56%.
Regarding `CN1CCC[C@H]1c1cccnc1` [NICOTINE], the Ki on Acetylcholine receptor amounted to 6270 nM. The compound also returned a Response in assay [3] of 100%.
